Assay results taken from the EternaBench riboswitch data.

System: MS2 coat protein
Assay: apparent Kd, MS2 coat protein; higher = weaker binding; RNA-MaP array; FMN 200 µM where present
How it was run: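 Binding was read on Illumina sequencing-chip clusters where stalled E. coli RNA polymerase had transcribed each design. A titration of SNAP-549-labelled MS2 coat protein began at 0.7 or 1.5 nM and doubled to 3 µM, once without ligand and once with constant ligand, in 100 mM Tris-HCl pH 7.5, 80 mM KCl, 4 mM MgCl2, BSA, DTT, yeast tRNA and Tween-20. The apparent Kd is the median of filtered per-cluster binding-curve fits, based on green signal normalised to red-channel RNA signal and control-cluster median Fmax.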

[1] = designed as: OFF switch for flavin mononucleotide, no ligand
[2] = ligand present: flavin mononucleotide, designed as: OFF switch for flavin mononucleotide
[3] = designed as: ON switch for flavin mononucleotide, no ligand
[4] = ligand present: flavin mononucleotide, designed as: ON switch for flavin mononucleotide

Row | Sequence | apparent Kd [1] [nM] | apparent Kd [2] [nM] | apparent Kd [3] [nM] | apparent Kd [4] [nM]
1 | UGGGUAAAUGUAGGAUAUCCAUAUUAAUAAUAUGGAGAAGGACAUGAGGAUCACCCAUGUACAGGGAAUUACCCAUUUCCUCUC | 80.1 | 287 | – | –
2 | AUUGUGUUAGGAUAUGCUUAUGGUGGAUAGUCCAGUAUGAUGUAGAAGGGACAUGAGGAUCACCCAUGUGCUGA | 46.9 | 48.5 | – | –
3 | CGCUGGUGAGGAUAUGGGUGUGGUUACAUGAGGAUCACCCAUGUGGUGUCGCGCGUGGGUCCAGAAGGCGCGGGUG | 246 | 170 | – | –
4 | AAUUUACAUGAGGAUCACCCAUGUGAGGAUAUGAUACUAUGUACUUCGGUACAUAGUAUCAGAAGGCAUGUGGG | 27.2 | 21.4 | – | –
5 | UCUGCCGCCGUGAGGAUAUGCCCGCAAAAACGCGGGCAGAAGGCACAUGAGGAUCACCCAUGUCCCGCGGUUUU | 13.9 | 33.6 | – | –
6 | CGCUAGCGAAUAGUAAUAAAAGUACAGGAUAUGUUACAUGAGGAUCACCCAUGUAUUGGGUAAGAACAGAAGGGUACGCUAGCG | 136 | 97.8 | – | –
7 | UGGUACAUGGGAGGAUAUGGGUUGAUAACAUGAGGAUCACCCAUGUUAAAAUGCCGAAAGGCAAACUAGAAGGCCCAUGUACCU | – | – | 443 | 32.2
8 | UUCCGGCGUGUAGGAUAUGGAUCCGAUUAGGAUCCAGAAGGACAUGAGGAUCACCCAUGUACAUGUAAACAGUCAUCACCGGAA | 6.09 | 7.65 | – | –
9 | GGUGGACAUGAGGAUCACCCAUGUGAGGAUAUCGGCUGGCUAGCGGCGGACGGCUUCUCGAGAAGGCGCAUUGU | 57.8 | 57.1 | – | –
10 | UGUUGUAUUACAGGAUAUCUAUUAUUUUUAUUUAGAGAAGGGUAUUCACAUGAGGAUCACCCAUGUAUAUACGAGGAAGAUGUG | – | – | 91.5 | 107
11 | GUGACGAAUGUAGGAUAUGCUGAGGAAUACUCAGCAGAAGGACAUGAGGAUCACCCAUGUCAUCCUAAUAAUAAAUAACGUCAC | 12.3 | 17.4 | – | –
12 | UUGGACGUCGUAGGAUAUGUAGGAUAUUCCAACAUGAGGAUCACCCAUGUUGACAUGGAAGAAGGACAGAAGGACGAUGUCCAU | – | – | 4.28 | 3.63
13 | AGAGCCUCGUGAGGAUAUACAUGAGGAUCACCCAUGUAAUAAGAUCAACGGAGGAAACUCCGAAUGUAGAAGGCACGAGGCUCA | 37.2 | 423 | – | –
14 | CCCUGAGACCGGUUAAUUGGCUGAUAGGAUAUCCUCGGACAUGAGGAUCACCCAUGUUAACUAUUGGAGAAGGGUCAGCGAAAG | – | – | 448 | 216
15 | AACAGCUCGUCAGGAUAUAUUAUCUUUUUAUGUAUUUAUGUACAUGAGGAUCACCCAUGUUGUUUGUAGAAGGGACGAGCUGAA | 30.4 | 26.5 | – | –
16 | GUCAUGUCAGGAUAUGCUUAUGGUGGGUGCUCAGACAUGAUGCAGAAGGGACAUGAGGAUCACCCAUGUACUGU | 35.8 | 60.9 | – | –
17 | AAAUUUAACGAAGGAUAUGCUUACAUGAGGAUCACCCAUGUGUGCCUUGUGAUGCUGAUUAAGUUGCAGAAGGUCGUAUACAUA | 124 | 414 | – | –
18 | CCUUUGUCAGGAUAUCGAAAAGGGAGGCCAAAGGCCUCCGGUGAGAAGGGACAUGAGGAUCACCCAUGUGAAAA | 77.3 | 383 | – | –
19 | CCCGUGUGUUAAGGAUAUGGCAGGCGCGUUGAACCAGAAGGUAGCACAUGAGGAUCACCCAUGUGAAUGCUCACGACUCGAGCA | 40.1 | 23.6 | – | –
20 | AAUUUACAGGGAGGAUAUACAUGAGGAUCACCCAUGUAAUCAUAUGAUAUUUUUUUUGUAUGAGUGUAGAAGGCCCAACUACCA | 10.7 | 11 | – | –
21 | GAGUGGCAAGGAUAUACAGUGGAGAGGAUGGCAAGAGGUGGACAUGAGGAUCACCCAUGUAGAAGGUGCAGAGA | 154 | 235 | – | –
22 | AAUGAGUUUCUCACACUGUUCACAUGAGGAUCACCCAUGUACAGAAGGUAGAGACUUCCGGUCGCUAAGGAUAUGUAGAGGGUC | 5.05 | 6.01 | – | –
23 | GAGAAACAUGAGGAUCACCCAUGUGAGGAUAUGCGUACGUUGUCCGUAGGCGACGUGCGCAGAAGGCGCAAAGG | 83.9 | 118 | – | –
24 | GGUCGUCACAUGAACAUGAGGAUCACCCAUGUAACUAGACAUGAGGAUAUGGAUCCUAAUUGGAUCCAGAAGGCAUGGACGACC | – | – | 203 | 31.2

Row | Sequence | apparent Kd [1] [nM] | apparent Kd [2] [nM] | apparent Kd [3] [nM] | apparent Kd [4] [nM]
25 | ACGAGACUCGUGAGGAUAUCGUGUUGUAAGCAGAUCGAGAAGGCACAUGAGGAUCACCCAUGUUUACUGCCACA | 17 | 21.9 | – | –
26 | CGUAACUGCAUAGGAUAUUGUUACAUGAGGAUCACCCAUGUUUUUCGGAUUAUUUAUCUACUUAGCAAGAAGGAUGGAGUUACG | – | – | 6.82 | 4.74
27 | AAAAAGUGAGGAUAUACAUGAAAAAAAAAAAAAAAAAAAAAACAUGAGGAUCACCCAUGUAGAAGGCGCAAAAA | 55.1 | 45.7 | – | –
28 | GACUGCAUGUAAGGAUAUCGACUGGAUAACAGUCGAGAAGGUACAUGAGGAUCACCCAUGUAAUAAGAUCAAUAAUAAGCAGUC | 14.4 | 31.3 | – | –
29 | AACAAGAGGAUCACCCAUGUAACAUGAGGAUCACCCAUGUUUAAGGAUAUGUACAUGAUACAUGUACAGAAGGUGGAUUGGACU | 26.2 | 27.2 | – | –
30 | GGGUCAACAUGAGGAUCACCCAUGUAGGAUAUCGCUAUUGUAAUCAUGAAACAUGAUUACAAUAGCGAGAAGGACAUAUGUCCC | 9 | 11.8 | – | –
31 | GGAUAGGACAGAGGAUAUACGUGCUAGAGAUACUAGCAAGAUUUCCUCACAUGAGGAUCACCCAUGUAGAAGGCUGUCCUAUCG | 13.2 | 348 | – | –
32 | AUCUCAGGACGAGGAUAUCAAUACAUGAGGAUCACCCAUGUAUGAUUACUGUGAUCCUUCAAGGCUGAGAAGGCGUCCCAAAUG | 12.2 | 27 | – | –
33 | UUUUAACAUGAGGAUCACCCAUGUGAGGAUAUCGAAAUUUAUAUUAAUAUUAAUUAAACGAGAAGGCACAUUUU | 61.5 | 86.4 | – | –
34 | AUAGGAUGAGGUGACGUACAUGAGGAUCACCCAUGUUUGACACAGGAUAUCCCGCGACUUGGUUUGGAGAAGGGUGGCAGACAA | 164 | 119 | – | –
35 | GUCAGCUCGUGAGGAUAUACAGCACUGCUUCGGCAGUGUAUUAAGAUCACAUGAGGAUCACCCAUGUAGAAGGCACGAGCUGAU | 28.1 | 599 | – | –
36 | UGAGUGCGUGUUAGGAUAUGGUUUGGUAUUUCGGGCUAGAAGGGACAUGAGGAUCACCCAUGUAAUUGAUAGGU | 47 | 53 | – | –
37 | CAAUUUAUAACAGGAUAUGUAUUACAAUAGUUAAUAGAAGGGUUUAAUACAUGAGGAUCACCCAUGUCAUGUGUCAUAAUUACC | 33.5 | 28.8 | – | –
38 | UAGCUUGACGCAGGAUAUCCAAGGCUGAAAUGAGGAGAAGGGCGCCAAACAUGAGGAUCACCCAUGUAUUAUGCAGGGUCCUCG | 302 | 152 | – | –
39 | CGAUAGGACAGAGGAUAUACACAUGAGGAUCACCCAUGUAAUUACAACUCAUGAGGAUCACCCAUGUAGAAGGCUGUCCUAUCG | 397 | 430 | – | –
40 | CCGCCAAUCGAGAAGGGCCCAUGUGCUACGUCGGCAGGAUAUCGACAUGAGGAUCACCCAUGUUGGCGAUCCUUUUUGGCGAAC | 149 | 108 | – | –
41 | GGUACUCAAAGAGUACCAAUACGAACAUGAGGAUCACCCAUGUAGGAUAUGUUUUCGCCGGAGUAUCAGAAGGACAUGUGCCUA | 10.9 | 9.15 | – | –
42 | CAGCUGAAAGUGAGGAUAUAGACUGCUUCGGCAGUCUAGAAGGCACAUGAGGAUCACCCAUGUCUCAACAGCUG | 16.6 | 70.2 | – | –
43 | GGUGCGUUUGUGAGGAUAUGCUGGUCCUUGGGUCAGCAGAAGGCACAUGAGGAUCACCCAUGUGGUGUCGUACC | 358 | 42.9 | – | –
44 | UCGAUAAGGAGAGGAUAUGGACAUGAGGAUCACCCAUGUACAUGGGAAUAUAUACUGAAUUUUUACUAGAAGGCUUACAUAAAU | 14.7 | 12.4 | – | –
45 | AUGUGAGCAGGAUAUGCAGGUGUGCCGGAAGAAAGAAGAGGACAUGAGGAUCACCCAUGUAGAAGGGCUAGCCC | 49 | 31.3 | – | –
46 | UGUUGUUCCGCAGGAUAUGUAUUGGAUUACAAUACAGAAGGGCGAUAACAUGAGGAUCACCCAUGUGUGGACAAUAAGGAAGAG | – | – | 708 | 67.1
47 | AUUAUAUAGGAAGGAUAUAGAAUAUUAUUUUAACAUGAGGAUCACCCAUGUAACCUUAUGUGUAGCUAGAAGGUCCAUUUAUUA | 97.5 | 153 | – | –
48 | UUACUCAUGUAAGGAUAUGCAGCCGAAACGGCUGCAGAAGGUACUAAAAUACAUGAGGAUCACCCAUGUCUUUUUAUUUUAGAC | – | – | 197 | 129
